# Data taken from ChEMBL document CHEMBL4393678, “Novel Tetrahydroquinazolinamines as Selective Histamine 3 Receptor Antagonists for the Treatment of Obesity” (J Med Chem, 2019).
# Activity calls are given as the source filed them. The calls are words filed in the database; no cut-off is given here.
# Assays:
# [1] = system: Mus musculus; assay: Anti-obesity activity in high fat diet-induced obese C57BL/6J mouse model assessed as reduction in body fat mass at 20 mg/kg, po measured after 6 weeks relative to control by NMR-based magnetic resonance imaging analysis; type: functional; design: scale not given: the % may be the effect or the level left
# [2] = system: Mus musculus; assay: Anti-obesity activity in high fat diet-induced obese C57BL/6J mouse model assessed as reduction in body weight at 10 to 20 mg/kg, po; type: functional, organism-based; conditions: TDE = time-dependent effect
# [3] = system: Mus musculus; assay: Anti-obesity activity in high fat diet-induced obese C57BL/6J mouse model assessed as change in body weight at 10 mg/kg, po measured after 6 weeks (reference value: 3.86 +/- 0.99 g); type: functional
# How it was run: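 Male C57BL/6J mice (6–8 weeks, 22–25 g) on high-fat diet, with a normal-chow group included. Daily chronic oral dosing against vehicle for six weeks. Percent body weight change followed over the treatment days, and net body weight change taken at six weeks. n=5-6 per group. Two-way ANOVA, or one-way ANOVA with Newman-Keuls test.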
# [4] = Cmax in C57BL/6J mouse serum assessed as 4-(2-Amino-8-methyl-5,6,7,8-tetrahydroquinazolin-4-yl)phenol level at 20 mg/kg, po by LC-MS/MS analysis; type: ADME, organism-based; design: dose 20 mg/kg, route oral; conditions: in vivo
# How it was run: (§1)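 Male C57BL/6J mice (6-8 weeks, 20 ± 5 g) fasted overnight (12-16 h) got a single 20 mg/kg oral dose as 2.5 mg/mL suspension in 1% w/v gum acacia; n=5 per time point. Serum and brain (PBS homogenate 1:6 w/v) sampled up to 24 h. Parent and demethylated metabolite quantified by LC-MS/MS after liquid-liquid extraction (C18, MRM, phenacetin internal standard; linear 0.25-200 ng/mL). Two-compartment open model fit.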
# [5] = molecular target: Kappa-type opioid receptor (Homo sapiens) (UniProt P41145); assay: Antagonist activity at Gi-coupled KOR (unknown origin) expressed in HEK293T cells assessed as reduction in histamine-induced inhibition of forskolin-stimulated cAMP accumulation preincubated for 10 to 15 followed by histamine addition for 10 mins and subsequent forskolin-stimulation by Glo-sensor assay; type: functional, cell-based
# Sequence of Kappa-type opioid receptor (Homo sapiens) (P41145 whole entry): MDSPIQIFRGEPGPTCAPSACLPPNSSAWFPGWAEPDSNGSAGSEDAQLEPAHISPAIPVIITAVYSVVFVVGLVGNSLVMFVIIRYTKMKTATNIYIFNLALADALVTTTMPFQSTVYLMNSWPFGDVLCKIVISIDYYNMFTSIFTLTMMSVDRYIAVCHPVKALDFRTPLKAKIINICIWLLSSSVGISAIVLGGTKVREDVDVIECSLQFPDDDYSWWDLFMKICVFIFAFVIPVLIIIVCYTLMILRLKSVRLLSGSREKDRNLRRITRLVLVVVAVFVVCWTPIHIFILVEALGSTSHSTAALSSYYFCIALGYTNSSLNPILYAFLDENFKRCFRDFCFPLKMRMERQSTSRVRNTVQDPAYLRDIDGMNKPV
# [6] = system: Mus musculus; assay: Anti-obesity activity in high fat diet-induced obese C57BL/6J mouse model assessed as reduction in body weight at 10 mg/kg, po measured up to 39 days; type: functional, organism-based
# [7] = system: Mus musculus; assay: Anti-obesity activity in 16 hrs fasted db/db-induced obese C57BL/6J mouse model assessed as change in blood HDL level at 20 mg/kg, po measured after 6 weeks; type: functional, organism-based
# [8] = system: Mus musculus; assay: Anti-obesity activity in high fat diet-induced obese C57BL/6J mouse model assessed as change in body weight at 20 mg/kg, po measured after 6 weeks (reference value: 3.86 +/- 0.99 g); type: functional
# [9] = AUClast in C57BL/6J mouse serum assessed as 4-(2-Amino-8-methyl-5,6,7,8-tetrahydroquinazolin-4-yl)phenol level at 20 mg/kg, po by LC-MS/MS analysis; type: ADME, organism-based; design: dose 20 mg/kg, time 0 - last, route oral; conditions: in vivo
# How it was run: (§2)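 Male C57BL/6J mice, 6-8 weeks, 20 ± 5 g, fasted overnight (12-16 h), n = 5 per time point. Single 20 mg/kg oral dose given by feeding needle as a 2.5 mg/mL suspension in 1% w/v gum acacia and water. Serum and brain (homogenized 1:6 w/v in PBS) sampled up to 24 h. Liquid-liquid extraction, then LC-MS/MS in positive MRM mode with phenacetin as internal standard. Linear range 0.25-200 ng/mL. Non-compartmental and compartmental analysis.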
# [10] = molecular target: T1, G-protein coupled bile acid receptor 1 (Homo sapiens) (UniProt Q8TDU6); assay: Agonist activity at Gs-coupled GPBAR1 (unknown origin) expressed in HEK293T cells assessed as inhibition of forskolin-stimulated cAMP accumulation preincubated for 10 to 15 followed by forskolin-stimulation by Glo-sensor assay; type: functional, cell-based
# T1 sequence (whole entry): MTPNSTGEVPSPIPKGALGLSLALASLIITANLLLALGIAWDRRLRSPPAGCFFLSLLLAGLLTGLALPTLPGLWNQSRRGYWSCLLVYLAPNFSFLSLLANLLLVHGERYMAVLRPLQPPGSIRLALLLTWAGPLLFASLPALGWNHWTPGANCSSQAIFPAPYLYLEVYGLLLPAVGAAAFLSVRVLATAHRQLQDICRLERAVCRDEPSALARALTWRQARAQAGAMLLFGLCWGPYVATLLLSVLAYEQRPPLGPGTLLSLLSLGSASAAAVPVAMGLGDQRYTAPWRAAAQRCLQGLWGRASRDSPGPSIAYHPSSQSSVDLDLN
# [11] = system: Mus musculus; assay: Anorexic effect in high fat diet-induced obese C57BL/6J mouse model assessed as reduction in cumulative food intake at 20 mg/kg, po pretreated for 30 mins followed by food addition measured after 4 hrs relative to control; type: functional; design: scale not given: the % may be the effect or the level left
# How it was run: (§3)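 Mice starved 12 h (8:00 am to 8:00 pm) with water available, then housed singly. Compound given orally in 5% gum acacia in normal saline; vehicle group received the same. Cumulative food intake measured over 4 h of the night phase (9:00 pm to 1:00 am), starting 30 min after dosing. Antagonism arms: imitet 5 mg/kg i.p. 30 min before compound, or α-methyl-DL-histidine 20 mg/kg i.p. 2 h before.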
# [12] = Tmax in C57BL/6J mouse brain assessed as 4-(2-Amino-8-methyl-5,6,7,8-tetrahydroquinazolin-4-yl)phenol level at 20 mg/kg, po by LC-MS/MS analysis; type: ADME, organism-based; conditions: in vivo; how it was run: as §1
# [13] = system: Mus musculus; assay: Anti-obesity activity in 16 hrs fasted db/db-induced obese C57BL/6J mouse model assessed as improvement in glucose homeostasis at 20 mg/kg, po treated prior to glucose addition measured after 15 to 120 mins by IPGTT; type: functional, organism-based
# How it was run: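 Mice fasted 16 h; baseline tail-vein glucose read by glucometer. Glucose given i.p. at 2 g/kg (C57BL/6J) or 1 g/kg (db/db).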
# [14] = AUClast in C57BL/6J mouse brain at 20 mg/kg, po by LC-MS/MS analysis; type: ADME, organism-based; design: dose 20 mg/kg, route oral, time 0 - last; how it was run: as §2
# [15] = Half life in C57BL/6J mouse brain at 20 mg/kg, po by LC-MS/MS analysis; type: ADME, organism-based; how it was run: as §1
# [16] = Cmax in C57BL/6J mouse brain assessed as 4-(2-Amino-8-methyl-5,6,7,8-tetrahydroquinazolin-4-yl)phenol level at 20 mg/kg, po by LC-MS/MS analysis; type: ADME, organism-based; design: dose 20 mg/kg, route oral; conditions: in vivo; how it was run: as §1
# [17] = Ratio of AUClast in C57BL/6J mouse brain assessed as 4-(2-Amino-8-methyl-5,6,7,8-tetrahydroquinazolin-4-yl)phenol level to AUClast in C57BL/6J mouse brain; type: ADME, tissue-based; conditions: in vivo
# How it was run: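 Male C57BL/6J mice (6–8 weeks) were fasted 12–16 h, then given a single oral dose of 20 mg/kg as a 2.5 mg/mL suspension in 1% gum acacia/water (n=5 per time point). Serum and brain (homogenised 1:6 in PBS) were sampled up to 24 h. Parent and demethylated metabolite were measured by LC-MS/MS (range 0.25–200 ng/mL). AUC ran to the last observation.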
# [18] = system: Mus musculus; assay: Anorexic effect in 12 hrs fasted db/db-induced obese C57BL/6J mouse model assessed as reduction in cumulative food intake at 10 mg/kg, po pretreated for 30 mins followed by food addition measured after 4 hrs; type: functional, organism-based; how it was run: as §3
# [19] = Apparent volume of distribution in C57BL/6J mouse serum at 20 mg/kg, po by LC-MS/MS analysis; type: ADME, organism-based; how it was run: as §1
structure (smiles),measurement,setting,value
COc1ccc(-c2nc(N)nc3c2CCCC3C)cc1 (racemic),Activity,[1],27.1%
same,Activity,[2],Tde
same,Activity,[3],2.6 g
same,Cmax,[4],3333.3 ng/mL
same,INH,[5],> 10 µM
same,Activity,[6],inactive
same,Activity,[7],inactive
same,Activity,[8],0.8 g
same,AUClast,[9],1646.9 ng·h/mL
same,Activity,[10],inactive
same,Activity,[11],28%
same,Tmax,[12],0.5 h
same,Activity,[13],Active
same,AUC(0-t),[14],310 ng·h/mL
same,half-life,[15],1.1 h
same,Cmax,[16],101 ng/g
same,Ratio AUC,[17],32.4%
same,Activity,[18],inactive
same,Vd/F,[19],28.5 L/kg
